PP5 inh: inhibitors of human protein phosphatase 5 (PP5) | inhibition, % at 6.7 µM | AID 1987 | 320,000 compounds, 0.18% hits | purified PP5c, OMFP substrate fluorescence | P53041;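 active = inhibition above the campaign's mean inhibition across all tested compounds plus 3 SD, cut at about 9.5% in these data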;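 note: 0% = DMSO only and 100% = 100 µM cantharidin control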
Fh CTSL1 inh: cathepsin L1 inhibition, PFM18AAP counter-screen. recombinant F. hepatica cathepsin L1, Z-Leu-Arg-MCA fluorescence. inhibition, % at 5.96 µM. 300,000 compounds, 0.49% hits. AID 1906;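 active = inhibition above the mean of all tested compounds plus 3 SD, set per screening campaign, cut at about 17% in these data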;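 note: 0% = plate median of test compound wells and 100% = 1 µM Z-Phe-Ala-diazomethylketone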
Myeloid diff 2: myeloid differentiation induction. AID 624256. ER-HoxA9 myeloid progenitors, lysozyme-GFP differentiation, flow cytometry. 360,000 compounds, 1% hits. calls only at 10 µM;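 active = normalized GFP-positive differentiation at or above the plate's own cutoff, the solvent-only control mean plus 3 SD; inconclusive = no clear call, values can overlap the other calls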;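 note: cells exposed to compound for four days before flow analysis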
PP1 inh: blocks human PP1-alpha phosphatase, a PP5 counter-screen | purified PP1alpha, OMFP fluorescence | inhibition, % at 6.7 µM | P62136 | 320,000 compounds, 0.9% hits;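 active = inhibition above the mean inhibition of all tested compounds plus 3 SD, computed separately for each screening campaign, cut at about 15% in these data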
Target sequence (P62136 whole entry, looked up): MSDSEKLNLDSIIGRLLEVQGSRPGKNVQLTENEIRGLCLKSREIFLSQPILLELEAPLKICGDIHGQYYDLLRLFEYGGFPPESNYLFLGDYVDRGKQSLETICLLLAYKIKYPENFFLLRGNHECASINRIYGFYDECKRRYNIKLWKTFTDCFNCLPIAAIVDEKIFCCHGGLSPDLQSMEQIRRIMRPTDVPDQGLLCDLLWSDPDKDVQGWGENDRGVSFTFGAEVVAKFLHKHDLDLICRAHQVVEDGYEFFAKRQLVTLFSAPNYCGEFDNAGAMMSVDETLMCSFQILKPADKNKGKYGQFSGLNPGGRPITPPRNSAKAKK
NadD inh: inhibitors of Staphylococcus aureus NadD | 360,000 compounds, 0.78% hits | inhibition, % at 20 µM | purified NadD enzyme, colorimetric absorbance read-out; in the data active = inhibition above about 26%
core dimer inh: HCV core protein dimerization inhibition | TR-FRET GST/Flag-core106 dimerization, 1536-well | inhibition, % at 5 µM | 300,000 compounds, 0.33% hits | AID 1899;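 active = inhibition above the mean of all tested compounds plus 3 SD, set per screening campaign, cut at about 45% in these data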
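Assay system: GST-tagged and Flag-tagged HCV core protein residues 1-106 / Times: compound-protein-antibody incubation 4 h at 22.5 °C / Signal: time-resolved FRET, ex 340 nm, em 617 and 671 nm / Evaluation: % inhibition based on acceptor/donor emission ratio / Benchmarks: wells lacking GST-core106 and wells with excess unlabelled core106 / Repeats: singlicate, one well per compound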
Myeloid diff CP1: compounds promoting myeloid differentiation; 2,300 compounds, 2% hits; shares compounds with Myeloid diff 2; ER-HoxA9 myeloid progenitors, GFP/Mac1 double-positive flow; calls only; AID 651706;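 active = share of green or green-and-red cells above 9 and 9% in run 1 or 4 and 3% in run 2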
GFP autofluor: flagged as fluorescent in myeloid differentiation counter-screen. 2,300 compounds, 7.4% hits. shares compounds with Myeloid diff 2. AID 651707. fluorescence response, % (test concentration not listed). ER-HoxA9 myeloid progenitors, no estrogen, GFP autofluorescence flow cytometry; vehicle wells 0%, positive control 100%;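 active = over 5% cells positive for green fluorescent reporter, or over 2% positive for both it and APC stain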;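 note: range taken on the double positive population between DMSO and positive control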
An asterisk follows results filed as active; i = inactive; ? = inconclusive; . = not tested or not shown; + = active, no number. Sampled rows, rich in hits. Any-hit rate of the full collection: about 3.1%.

SMILES	PP5 inh	Fh CTSL1 inh	Myeloid diff 2	PP1 inh	NadD inh	core dimer inh	Myeloid diff CP1	GFP autofluor
CC1(C(=O)NS(=O)(=O)c2ccc(C#N)cc2)CCN1C(=O)Cc1cccc2ccccc12 (stereo not drawn)	.	.	i	.	-10	.	.	.
CC(C)N(C(=O)[C@H]1C[C@H](CC(=O)NCCC2=CCCCC2)C(=O)N2CCc3c([nH]c4cc(-c5ccco5)ccc34)[C@]12C)C(C)C	.	.	i	.	19	.	i	3
COc1cccc(NC(=O)Nc2ccc(Cc3ccncc3)cc2)c1	0	-2	+	-3	-3	-3	i	1
COc1cccc(NC(=O)N2CCCC2C(=O)NC23CC4CC(CC(C4)C2)C3)c1 (stereo not drawn)	2	-3	i	-4	-1	2	.	.
C=CCNC(=S)N1N=C(c2ccco2)CC1c1ccco1 (stereo not drawn)	.	.	i	.	0	.	i	0
CN1CCN(c2ccc(-c3cc(NC=O)c4ncc(-c5ccc(F)cc5)n4c3)cc2)CC1	.	.	+	.	9	.	i	0
CCOc1cc(/C=N/NC(=O)c2cc(C)n(-c3ccc(F)cc3)c2C)ccc1O	0	-1	i	2	15	13	.	.
O=C1C=C(O)CC2(CCCCC2)C1	.	.	+	.	6	.	i	0
O=C(CNC(=O)OCc1ccccc1)NC1CCCCCCC1	1	0	+	-3	-4	-5	i	0
COc1ccc2nc(C)cc(SCC(=O)NNC(=O)COc3cccc4ccccc34)c2c1	5	-5	i	0	17	-6	.	.
CCOc1ccc(-n2c(COc3ccc(C)cc3)nnc2SCC(N)=O)cc1	1	0	i	0	0	-3	i	0
COc1ccc(-c2ccc3nncn3c2)cn1	.	.	i	.	-5	.	.	.
CCCCCCSc1cc(-c2nc3ccc(Cl)cn3c2NC2CCCCC2)ccc1OC	2	-2	?	-2	12	7	.	.
Cc1cccc(C(=O)O/N=C(\N)c2ccc(Cl)cc2)c1	3	1	i	0	-11	-2	.	.
CN(C)S(=O)(=O)c1cccc(C(=O)NC(=S)N(CCC#N)Cc2cccnc2)c1	-1	4	i	7	1	-2	i	2
Cc1ccc(CNCc2cccnc2)cc1	1	-1	i	4	0	-2	.	.
CCCCCCCC(=O)O	.	.	i	.	5	.	.	.
COc1ccc(NC2=C(NC(C)=O)C(=O)c3ccccc3C2=O)cc1	0	10	+	-6	0	-47	+	0
O=C1Nc2ccccc2N(O)N1c1ccc(Cl)cc1	3	4	i	-5	6	-3	.	.
Nc1ccc(C#Cc2ccc3c(=O)c4ccccc4oc3c2)cc1	3	1	i	0	14	3	+	0
COCC(C)NCc1cccc(OC)c1OC (stereo not drawn)	0	1	i	0	3	-8	i	0
COc1cccc(-c2c(NC(=O)c3ccco3)n(-c3ccc(C)cc3)nc(C)c2=O)c1	2	-2	+	-3	-2	1	i	0
CC(=O)c1c(Cl)nc2cccc3c2c1-c1ccccc1C3=O	0	8	i	0	-2	-6	i	0
CC(OC(=O)c1cc(O)c2ccccc2c1O)C(=O)Nc1ccc(C(N)=O)cc1 (stereo not drawn)	1	0	+	-3	11	1	i	3
CCOC(=O)N1CCN(C(=O)CSCC(=O)Nc2nc(-c3ccc(C)cc3)cs2)CC1	-1	-2	i	-1	-1	5	i	0
SMILES	PP5 inh	Fh CTSL1 inh	Myeloid diff 2	PP1 inh	NadD inh	core dimer inh	Myeloid diff CP1	GFP autofluor
O=C(Nc1cc([N+](=O)[O-])ccc1F)C1CCN(S(=O)(=O)c2cccs2)CC1	.	.	i	.	-7	.	.	.
Cc1cccc(NC(=O)CNC(=O)CCc2nc3sc4c(c3c(=O)[nH]2)CCCC4)c1C	-1	-4	+	-1	9	42	i	0
CCOC(=O)c1cc2sccc2n1CC(=O)N1CCCc2ccccc21	1	3	+	0	-2	1	i	0
CCNC(=S)N/N=C/c1sc(N2CCCCC2)nc1-c1cccs1	2	0	i	-5	3	12	i	0
Cn1ncc2c(=S)nc(Cl)[nH]c21	.	.	i	.	7	.	.	.
COc1cc(C(=O)NNC(=O)c2cc(-c3ccccc3)n[nH]2)cc(OC)c1C	4	.	i	1	20	.	i	1
COc1cc(NS(=O)(=O)c2ccc(NC(=S)NC(=O)c3sc4ccccc4c3Cl)cc2)nc(OC)n1	-1	-1	i	-2	9	0	.	.
O=c1[nH][nH]c(-c2ccccc2O)c1C(C[N+](=O)[O-])c1ccc(Cl)cc1Cl (stereo not drawn)	2	-5	i	4	3	-5	i	1
CS(=O)(=O)N(Cc1ccc(Cl)cc1)c1ccc(C(=O)NCCSc2ccccn2)cc1	1	0	+	4	4	6	i	4
Cc1ccc(S(=O)(=O)N2CCC(C(=O)OCC(=O)N(Cc3ccccc3)C(C)C)CC2)cc1C	.	.	i	.	-4	.	.	.
O=S(=O)(NCc1ccccc1Br)c1cccs1	2	1	i	0	-5	1	i	0
O=C(O)c1ccc(N2C(=O)/C(=C/C=C/c3ccccc3)SC2=S)cc1	0	1	i	0	1	8	.	.
Cc1cccc2c1[nH]c1nc(N/N=C\c3ccco3)nnc12	5	3	.	0	.	-2	.	.
COc1ccc(NC(=O)C2CCCN(S(=O)(=O)c3cccs3)C2)cc1OC (stereo not drawn)	2	1	+	-3	-4	3	i	0
Cc1cccc(CCNC(=O)C2CCC(=O)N(Cc3ccccc3F)C2)n1 (stereo not drawn)	2	-1	i	-2	-2	-3	.	.
COc1ccc(F)cc1-c1cc(C(=O)NCc2ccc(F)cc2)[nH]n1	.	.	i	.	-1	.	.	.
CCOc1cc(C(=O)Nc2ccc(C)cc2O)ccc1OCC(=O)N1CCOCC1	-2	2	+	-2	10	14	i	2
